Experimental findings from ChEMBL document CHEMBL1139810, “Novel anti-infection agents: small-molecule inhibitors of bacterial transcription factors” (Bioorg Med Chem Lett, 2007) are described below.

In test [1] the test system is Escherichia coli. In words: Inhibition of Escherichia coli SoxS binding to DNA at 50 ug/mL.
Test [2] concerns Escherichia coli. Put plainly: Antimicrobial activity against antibiotic-susceptible Escherichia coli ML308-225. Format: functional.
In a further test the test system is Staphylococcus aureus. Put plainly: Antimicrobial activity against antibiotic-susceptible Staphylococcus aureus RN450. The format is functional.
Test [3] can be described thus: Inhibition of Escherichia coli SoxS binding to DNA.
In test [4] the test system is Escherichia coli. Put plainly: Inhibition of Escherichia coli SoxS binding to DNA at 25 ug/mL.
The subject of test [5] is Escherichia coli. Put plainly: Inhibition of Escherichia coli Rob binding to DNA. Format: functional, organism-based.
Test [6] in a line: Inhibition of Escherichia coli MarA binding to DNA. An outline of the steps: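 Binding of the 6-His-tagged Mar protein (20 nM) to biotinylated double-stranded target DNA (2 nM) was measured with test compound on streptavidin-coated wells. After washing, retained protein was read by luminescence, and inhibition appeared as signal loss. Selected compounds were also incubated with DNA and run on agarose gels to check whether they altered DNA structure.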

Test [7] addresses T1, HTH-type transcriptional regulator ExsA (Pseudomonas aeruginosa (strain ATCC 15692 / PAO1 / 1C / PRS 101 / LMG12228), UniProt P26993).
T1 sequence (P26993 whole entry): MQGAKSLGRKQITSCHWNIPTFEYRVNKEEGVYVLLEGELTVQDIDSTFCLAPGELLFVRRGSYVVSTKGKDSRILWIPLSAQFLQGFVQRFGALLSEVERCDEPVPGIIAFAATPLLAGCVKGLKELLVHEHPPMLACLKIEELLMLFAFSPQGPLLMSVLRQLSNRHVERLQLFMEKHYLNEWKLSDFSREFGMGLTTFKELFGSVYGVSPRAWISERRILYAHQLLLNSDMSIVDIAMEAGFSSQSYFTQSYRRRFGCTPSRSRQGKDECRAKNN
Put plainly: Inhibition of Pseudomonas aeruginosa ExsA binding to DNA.

Test [8] in a line: Inhibition of Proteus mirabilis PqrA binding to DNA.
Test [9] can be described thus: Inhibition of Salmonella Typhimurium Rma binding to DNA. Further details: species or system Salmonella enterica subsp. enterica serovar Typhimurium.
For test [10], the system named is Escherichia coli. Put plainly: Reduction of colony formation in urinary tract infection mouse model assessed per gram of kidney at 10 mg/kg, ip. The format is functional. As to conditions: route intraperitoneal.

For orientation: inhibition means the percentage by which the read-out fell short of the control. Read a high inhibition as a response far below the control. As to `COc1ccc2nc(-c3ccccc3)n(O)c2c1`, the inhibition with Escherichia coli [1] was 0%.
On to `CC(C)(C)c1ccc2nc(-c3ccccc3)n(O)c2c1`, for which the inhibition in the test on Escherichia coli [1] came out at 0%.
`NCCOn1c(-c2ccccc2)nc2ccc([N+](=O)[O-])cc21`: the inhibition with Escherichia coli [1] stood at 0%.
Compound `O=C(O)c1ccc2nc(-c3ccccc3)n(O)c2c1` had an inhibition in the test with Escherichia coli [1] of 12%.
Usually MIC stands for the smallest concentration in the dilution series that meets the test's criterion for growth inhibition. Read a low MIC as inhibition by little substance. One may read the IC50 as the concentration that inhibits the measured activity by half. Higher therefore signals a need for much substance. Regarding `O=C(Nc1ccc(-c2nc3ccc([N+](=O)[O-])cc3n2O)cc1)c1cccc(Cl)c1`, the MIC in the test with Escherichia coli [2] and against Staphylococcus aureus was above 64 µg/mL each time. This compound also yielded an IC50 in test [3] of 3.4 µM.
In the case of `CCCOn1c(-c2ccccc2)nc2ccc([N+](=O)[O-])cc21`, in the test with Escherichia coli [1], the inhibition stood at 0%.
As to `CN(C)c1cccc(-c2nc3ccc([N+](=O)[O-])cc3n2O)c1`, the inhibition in the test with Escherichia coli [1] came out at 30%.
For the compound `On1c(-c2ccccc2)nc2ccc(C(F)(F)F)cc21`, in the test on Escherichia coli [1], the inhibition came to 26%.
Take `CC(=O)Nc1ccc(-c2nc3ccc([N+](=O)[O-])cc3n2O)cc1`: the inhibition in the test with Escherichia coli [4] was 58%; in the test on Escherichia coli [1] it was 100%.
For the compound `N#Cc1ccc2nc(-c3ccccc3)n(O)c2c1`, the inhibition with Escherichia coli [1] was determined as 30%.
With `CN(C)c1ccc(C(=O)Nc2ccc(-c3nc4ccc([N+](=O)[O-])cc4n3O)cc2)cc1`, the IC50 in the test on Escherichia coli [5] is 1300 nM; in test [6], 1200 nM; in test [7] it was 1900 nM; in test [8], 1400 nM; in [9], 1.8 µM; in test [3], 0.82 µM. For the same compound, the MIC with Escherichia coli [2] and against Staphylococcus aureus was above 64 µg/mL throughout. This compound returned a CFU in the test with Escherichia coli [10] of 0.5.
With `CN(C)c1ccc2nc(-c3ccccc3)n(O)c2c1`, the inhibition in the test with Escherichia coli [1] came out at 28%.
`O=[N+]([O-])c1ccc2nc(-c3ccccc3)n(O)c2c1`: in the test on Escherichia coli [1], the inhibition was 38%.
Turning to `COn1c(-c2ccccc2)nc2ccc([N+](=O)[O-])cc21`, the inhibition in the test with Escherichia coli [1] stood at 17%.
With `O=[N+]([O-])c1ccc2nc(-c3ccccc3)n(OCCO)c2c1`, the inhibition in the test on Escherichia coli [1] stood at 0%.
Consider `O=C(O)CCOn1c(-c2ccccc2)nc2ccc([N+](=O)[O-])cc21`, for which, in the test on Escherichia coli [1], the inhibition was 0%.
Take `O=C(Nc1ccc(-c2nc3ccc([N+](=O)[O-])cc3n2O)cc1)c1ccc(F)cc1`: the IC50 with Escherichia coli [5] was determined as 4700 nM; in [7], 4000 nM; in test [9], 4.9 µM; in test [3], 2.8 µM. For the same compound, the MIC in the test on Escherichia coli [2] and in the test with Staphylococcus aureus was above 64 µg/mL in each case.
For `CS(=O)(=O)c1ccc2nc(-c3ccccc3)n(O)c2c1`, the inhibition with Escherichia coli [1] came to 35%.
As for `CC(=O)Nc1cccc(-c2nc3ccc([N+](=O)[O-])cc3n2O)c1`, the inhibition with Escherichia coli [1] amounted to 32%.
As to `CC(=O)Nc1ccccc1-c1nc2ccc([N+](=O)[O-])cc2n1O`, in the test with Escherichia coli [1], the inhibition stood at 31%.
Take `O=C(NCc1ccc(-c2nc3ccc([N+](=O)[O-])cc3n2O)cc1)c1ccccc1`: the inhibition with Escherichia coli [1] turned out to be 44%.
In the test on Escherichia coli [1], `O=[N+]([O-])c1ccc2nc(-c3ccc(Oc4ccccc4)cc3)n(O)c2c1` came in with an inhibition of 14%.
In turn, `CN(C)c1ccc(-c2nc3ccc([N+](=O)[O-])cc3n2O)cc1` gave an inhibition in the test with Escherichia coli [1] of 75%.
Consider `On1c(-c2ccccc2)nc2ccc(F)cc21`, for which, in the test on Escherichia coli [1], the inhibition stood at 26%.
For the compound `O=[N+]([O-])c1ccc2nc(-c3ccc(Br)cc3)n(O)c2c1`, the inhibition in the test with Escherichia coli [1] stood at 26%.
`C/C(=N/O)c1ccc2nc(-c3ccccc3)n(O)c2c1`: the inhibition with Escherichia coli [1] was 38%.
Still for that read-out and setting: the same measure for `On1c(-c2ccccc2)nc2ccccc21`: 0%.
As for `COc1ccc(C(=O)Nc2ccc(-c3nc4ccc([N+](=O)[O-])cc4n3O)cc2)cc1`, the MIC in the test with Escherichia coli [2] and against Staphylococcus aureus was above 64 µg/mL in each case. The IC50 in test [3] is 2.5 µM. The compound also gave a CFU with Escherichia coli [10] of 1.
Turning to `CC(=O)c1ccc2nc(-c3ccccc3)n(O)c2c1`, the inhibition in the test on Escherichia coli [1] was determined as 37%.
In the case of `NC(=O)c1ccc2nc(-c3ccccc3)n(O)c2c1`, the inhibition with Escherichia coli [1] came out at 14%.
`N#CCOn1c(-c2ccccc2)nc2ccc([N+](=O)[O-])cc21` displayed an inhibition in the test with Escherichia coli [1] of 12%.
Take `CCOC(=O)COn1c(-c2ccccc2)nc2ccc([N+](=O)[O-])cc21`: in the test with Escherichia coli [1], the inhibition amounted to 0%.
`O=C(Nc1ccc(-c2nc3ccc([N+](=O)[O-])cc3n2O)cc1)c1ccccc1`: the MIC in the test with Escherichia coli [2] and against Staphylococcus aureus was above 64 µg/mL throughout. Besides, the inhibition in the test on Escherichia coli [4] and in the test on Escherichia coli [1] was 100% throughout. Besides, in [3], the concentration for half-maximal inhibition (IC50) was found to be 17 µM.
In the case of `O=[N+]([O-])c1ccc2nc(-c3ccc(O)cc3)n(O)c2c1`, in the test on Escherichia coli [1], the inhibition is 35%.
In the case of `Nc1ccccc1-c1nc2ccc([N+](=O)[O-])cc2n1O`, the inhibition in the test with Escherichia coli [1] is 2%.
As to `COc1ccc(-c2nc3ccc([N+](=O)[O-])cc3n2O)cc1`, in the test on Escherichia coli [1], the inhibition came out at 12%.
In the case of `Cc1ccc(C(=O)Nc2ccc(-c3nc4ccc([N+](=O)[O-])cc4n3O)cc2)cc1`, the MIC against Escherichia coli [2] and against Staphylococcus aureus was above 64 µg/mL each time. Further, in test [3], the IC50 was 10 µM.
`O=C(O)COn1c(-c2ccccc2)nc2ccc([N+](=O)[O-])cc21` came in with an inhibition in the test on Escherichia coli [1] of 14%.
Compound `Nc1ccc(-c2nc3ccc([N+](=O)[O-])cc3n2O)cc1` came in with an inhibition in the test with Escherichia coli [1] of 80%.
Consider `Nc1cccc(-c2nc3ccc([N+](=O)[O-])cc3n2O)c1`, for which, in the test on Escherichia coli [1], the inhibition turned out to be 60%.
